Results as given in ChEMBL document CHEMBL3797175, “Discovery of 6-(difluoro(6-(4-fluorophenyl)-[1,2,4]triazolo[4,3-b][1,2,4]triazin-3-yl)methyl)quinoline as a highly potent and selective c-Met inhibitor” (Eur J Med Chem, 2016).
The source made the active and inactive calls. The calls are words filed in the database; no cut-off is given here.

Key:
[1] = Selectivity ratio of IC50 for human NCI-H460 cells to IC50 for human EBC1 cells; format: ADME, cell-based
In short: (§1)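 Both IC50s in each ratio come from one proliferation assay. Cells were seeded and exposed the next day to a range of concentrations for 72 h, then read by SRB or MTT. IC50s were fitted by four-parameter concentration–response, with each concentration at least in triplicate and at least 2 experiments. BaF3/TPR-Met is murine pre-B BaF3 transfected with TPR-MET and puromycin-selected.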

[2] = Selectivity ratio of IC50 for human HCT116 cells to IC50 for human EBC1 cells; format: ADME, cell-based; settings: hct-116; in short: as §1
[3] = Selectivity ratio of IC50 for human HCT116 cells to IC50 for human MKN45 cells; format: ADME, cell-based; settings: hct-116; in short: as §1
[4] = Selectivity ratio of IC50 for human 786-0 cells to IC50 for human MKN45 cells; format: ADME, cell-based; settings: mkn-45; in short: as §1
[5] = Selectivity ratio of IC50 for human NCI-H358 cells to IC50 for mouse BAF3 cells expressing TPR-MET; format: ADME, cell-based; in short: as §1
[6] = biological target: Macrophage-stimulating protein receptor (Homo sapiens) (UniProt Q04912); test: Inhibition of recombinant RON (unknown origin) using poly (Glu, Tyr) 4:1 as substrate at 1000 nM incubated for 60 mins by ELISA relative to control
In short: (§2)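 Recombinant tyrosine kinases assayed on wells precoated with poly(Glu,Tyr)4:1 (20 µg/mL). ATP 10 µmol/L in HEPES pH 7.4 buffer with MgCl2, MnCl2, Na3VO4 and DTT; compound in 1% DMSO, 1% DMSO as control. Reaction 60 min at 37 °C. Phosphotyrosine detected with PY99 and HRP anti-mouse, o-phenylenediamine, A490. Inhibition % relative to control; two experiments.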

[7] = biological target: Hepatocyte growth factor receptor (Canis lupus familiaris) (UniProt Q75ZY9); test: Inhibition of c-Met in MDCK cells assessed as inhibition of HGF-induced branching morphogenesis at 0.4 to 10 nM after 5 days by microscopic analysis; format: cell-based
In short: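 MDCK cells (2×10^4/mL) mixed 1:1 with collagen I and gelled 60 min at 37 °C. HGF (100 ng/mL) added with or without compound at various concentrations in growth medium. Medium renewed every 2 d; branching imaged by microscopy after 5 d. Three independent experiments.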

[8] = Selectivity ratio of IC50 for human Bel7404 cells to IC50 for human EBC1 cells; format: ADME, cell-based; in short: as §1
[9] = biological target: T1, Hepatocyte growth factor receptor (Homo sapiens, UniProt P08581); test: Inhibition of c-Met in human EBC1 cells assessed as reduction in AKT phosphorylation at Serine 473 at 10 nM after 1 hr by Western blot analysis; format: cell-based
In short: (§3)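 EBC-1 or MKN45 cells treated with compound 1 h at 37 °C without HGF, then lysed in 1× SDS sample buffer. Lysates run on 10% SDS-PAGE and transferred to nitrocellulose. Probed with antibodies to c-Met, phospho-c-Met, phospho-ERK1/2, phospho-AKT, AKT and GAPDH, then HRP secondary. ECL detection.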

[10] = Selectivity ratio of IC50 for human Bel7404 cells to IC50 for mouse BAF3 cells expressing TPR-MET; format: ADME, cell-based; in short: as §1
[11] = biological target: T1, Hepatocyte growth factor receptor; test: Inhibition of c-Met phosphorylation at Tyrosine 1235 in human EBC1 cells at 10 nM after 1 hr by Western blot analysis; format: cell-based; in short: as §3
[12] = Selectivity ratio of IC50 for human NCI-H3122 cells to IC50 for human MKN45 cells; format: ADME, cell-based; settings: mkn-45; in short: as §1
[13] = Volume of distribution at steady state in Sprague-Dawley rat at 2 mg/kg, iv administered as single dose; format: ADME, organism-based; settings: in vivo, read-out: Vdss
In short: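 Male Sprague-Dawley rats (n=3), single dose. IV 2 mg/kg in 1% DMA/9% Cremophor/90% saline; PO 10 mg/kg in 0.5% CMC-Na. For one compound, IV 10 mg/kg in DMSO/Tween 80/PEG40 and PO 10 mg/kg in 10% DMSO/5% Tween 80/85% saline.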

[14] = Selectivity ratio of IC50 for human NCI-H460 cells to IC50 for human MKN45 cells; format: ADME, cell-based; in short: as §1
[15] = Selectivity ratio of IC50 for human NCI-H661 cells to IC50 for mouse BAF3 cells expressing TPR-MET; format: ADME, cell-based; in short: as §1
[16] = biological target: TPR/MET fusion protein (Mus musculus) (UniProt P16056+F6ZDS4); test: Inhibition of TPR-MET in mouse BAF3 cells assessed as reduction in AKT phosphorylation at Serine 473 at 10 nM after 1 hr by Western blot analysis; format: cell-based
In short: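 BaF3 stably expressing TPR-MET (puromycin-selected), grown with IL-3-conditioned medium. Treated 1 h at 37 °C, lysed in SDS sample buffer. 10% SDS-PAGE and immunoblot for phospho-c-Met, phospho-ERK1/2, phospho-AKT and totals; ECL detection.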

[17] = biological target: T1, Hepatocyte growth factor receptor; test: Inhibition of c-Met phosphorylation at Tyrosine 1235 in HGF stimulated human U87MG cells at 10 nM after 1 hr by Western blot analysis; format: cell-based; settings: U-87MG ATCC
In short: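 U87MG cells serum-starved 24 h, pretreated with compound 1 h at 37 °C, then stimulated with HGF (100 ng/mL) for 15 min. Lysed in 1× SDS sample buffer, resolved by 10% SDS-PAGE and blotted to nitrocellulose. Probed for phospho-c-Met, phospho-ERK1/2, phospho-AKT and totals, with GAPDH as loading control. ECL detection.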

[18] = system: Mus musculus; test: Toxicity in athymic nude mouse xenografted with human EBC1 cells assessed as body weight loss at 6.25 to 25 mg/kg, po bid for 21 days measured twice a week during compound dosing; format: organism-based; settings: in vivo, 504 h
In short: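 Nude mice carrying s.c. EBC-1 tumor fragments, randomized at 100–200 mm³ (n=6 treated, n=12 vehicle). Dosed orally twice daily for 21 days. Body weight and caliper tumor volume measured twice weekly.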

[19] = Antiproliferative activity against human PANC1 cells after 72 hrs by SRB or MTT assay; format: functional, cell-based; settings: PANC-1, 72 h
In short: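 Cells seeded, exposed next day to a range of concentrations for 72 h. Growth read by sulforhodamine B or MTT. IC50 from four-parameter concentration-response fit. Each concentration tested at least in triplicate, with at least 2 experiments.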

[20] = Selectivity ratio of IC50 for human Calu3 cells to IC50 for human MKN45 cells; format: ADME, cell-based; settings: mkn-45; in short: as §1
[21] = biological target: Platelet-derived growth factor receptor beta (Homo sapiens) (UniProt P09619); test: Inhibition of recombinant PDGFRbeta (unknown origin) using poly (Glu, Tyr) 4:1 as substrate at 1000 nM incubated for 60 mins by ELISA relative to control; in short: as §2
[22] = system: MKN-45; test: Antitumor activity against human MKN45 cells xenografted in po dosed athymic nude mouse assessed as tumor growth inhibition administered bid for 21 days measured twice a week during compound dosing; format: functional, organism-based
In short: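 Nude mice bearing s.c. tumours. Cells were first grown s.c. to 700–800 mm³, then 1.5 mm³ fragments were transplanted s.c. into the right flank. Mice were randomised at 100–200 mm³ (n=6 treated, n=12 vehicle) and dosed orally twice daily for 21 days. Caliper measurement twice weekly; TV = length×width²/2. TGI taken on the final day versus vehicle; Student's t test.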

[23] = Selectivity ratio of IC50 for human NCI-HCC827 cells to IC50 for human EBC1 cells; format: ADME, cell-based; in short: as §1

T1 sequence (P08581 whole entry): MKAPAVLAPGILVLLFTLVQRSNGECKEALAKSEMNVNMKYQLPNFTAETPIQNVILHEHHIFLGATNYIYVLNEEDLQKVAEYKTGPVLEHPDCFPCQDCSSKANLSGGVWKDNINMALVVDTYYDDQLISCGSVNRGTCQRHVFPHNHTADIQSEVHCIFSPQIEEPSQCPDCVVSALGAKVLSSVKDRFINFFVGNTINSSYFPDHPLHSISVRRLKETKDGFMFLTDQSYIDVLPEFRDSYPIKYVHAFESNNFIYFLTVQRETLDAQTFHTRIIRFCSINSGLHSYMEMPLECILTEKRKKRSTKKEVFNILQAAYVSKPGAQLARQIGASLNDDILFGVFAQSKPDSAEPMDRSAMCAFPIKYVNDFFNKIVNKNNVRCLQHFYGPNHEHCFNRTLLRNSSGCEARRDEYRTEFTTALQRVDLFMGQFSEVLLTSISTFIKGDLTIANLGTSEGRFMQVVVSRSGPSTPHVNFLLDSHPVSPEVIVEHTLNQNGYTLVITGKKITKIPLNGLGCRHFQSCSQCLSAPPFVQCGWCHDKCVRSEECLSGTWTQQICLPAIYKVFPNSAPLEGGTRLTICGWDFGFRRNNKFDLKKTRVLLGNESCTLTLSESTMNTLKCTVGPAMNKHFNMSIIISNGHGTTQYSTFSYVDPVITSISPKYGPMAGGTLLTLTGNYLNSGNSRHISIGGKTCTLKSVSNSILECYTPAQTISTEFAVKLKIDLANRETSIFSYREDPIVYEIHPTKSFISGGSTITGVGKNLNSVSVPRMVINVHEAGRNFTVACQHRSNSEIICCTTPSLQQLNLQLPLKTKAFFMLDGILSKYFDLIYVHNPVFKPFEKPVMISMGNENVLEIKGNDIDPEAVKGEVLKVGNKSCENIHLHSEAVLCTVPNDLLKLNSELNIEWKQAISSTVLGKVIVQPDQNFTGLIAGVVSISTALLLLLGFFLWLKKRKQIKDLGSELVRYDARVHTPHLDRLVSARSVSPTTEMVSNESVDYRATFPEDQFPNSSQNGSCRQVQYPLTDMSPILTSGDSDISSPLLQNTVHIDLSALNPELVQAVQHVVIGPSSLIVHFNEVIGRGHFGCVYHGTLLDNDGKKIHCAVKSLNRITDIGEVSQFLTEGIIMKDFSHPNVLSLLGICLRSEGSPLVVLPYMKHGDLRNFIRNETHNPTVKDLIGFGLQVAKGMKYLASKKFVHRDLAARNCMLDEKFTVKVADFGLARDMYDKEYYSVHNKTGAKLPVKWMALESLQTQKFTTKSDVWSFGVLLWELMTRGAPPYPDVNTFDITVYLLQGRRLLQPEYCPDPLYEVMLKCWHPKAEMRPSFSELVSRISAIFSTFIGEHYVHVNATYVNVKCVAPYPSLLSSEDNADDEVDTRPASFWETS
Chain of Platelet-derived growth factor receptor beta (Homo sapiens) (P09619 whole entry): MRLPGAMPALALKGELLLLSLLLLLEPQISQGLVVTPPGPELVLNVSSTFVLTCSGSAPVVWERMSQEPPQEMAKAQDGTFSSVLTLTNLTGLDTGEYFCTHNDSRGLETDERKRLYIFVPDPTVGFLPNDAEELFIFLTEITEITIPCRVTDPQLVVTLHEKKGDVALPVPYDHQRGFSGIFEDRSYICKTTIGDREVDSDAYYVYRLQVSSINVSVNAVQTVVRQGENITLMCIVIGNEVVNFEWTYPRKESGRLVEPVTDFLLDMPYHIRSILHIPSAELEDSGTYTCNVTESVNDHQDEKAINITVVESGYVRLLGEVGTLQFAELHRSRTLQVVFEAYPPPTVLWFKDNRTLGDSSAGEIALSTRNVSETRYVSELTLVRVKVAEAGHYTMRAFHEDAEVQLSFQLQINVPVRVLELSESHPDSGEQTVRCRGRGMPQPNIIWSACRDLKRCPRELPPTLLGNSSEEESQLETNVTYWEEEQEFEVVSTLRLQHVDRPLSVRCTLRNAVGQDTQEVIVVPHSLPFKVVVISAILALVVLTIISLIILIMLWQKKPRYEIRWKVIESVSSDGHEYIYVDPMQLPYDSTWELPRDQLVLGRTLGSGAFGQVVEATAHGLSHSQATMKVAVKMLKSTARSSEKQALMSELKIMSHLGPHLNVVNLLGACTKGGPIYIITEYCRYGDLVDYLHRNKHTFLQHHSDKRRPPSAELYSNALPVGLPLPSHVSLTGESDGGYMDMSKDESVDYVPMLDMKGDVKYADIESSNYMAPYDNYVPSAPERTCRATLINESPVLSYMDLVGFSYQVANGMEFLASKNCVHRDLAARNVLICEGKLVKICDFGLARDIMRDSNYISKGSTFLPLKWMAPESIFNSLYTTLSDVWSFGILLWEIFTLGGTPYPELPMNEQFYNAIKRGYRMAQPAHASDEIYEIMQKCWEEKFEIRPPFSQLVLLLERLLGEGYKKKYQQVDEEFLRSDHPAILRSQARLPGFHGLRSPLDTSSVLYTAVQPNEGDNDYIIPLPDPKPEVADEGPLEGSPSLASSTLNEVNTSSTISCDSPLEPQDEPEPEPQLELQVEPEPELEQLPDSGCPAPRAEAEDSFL
Chain of Macrophage-stimulating protein receptor (Homo sapiens) (Q04912 25-304 limits assumed): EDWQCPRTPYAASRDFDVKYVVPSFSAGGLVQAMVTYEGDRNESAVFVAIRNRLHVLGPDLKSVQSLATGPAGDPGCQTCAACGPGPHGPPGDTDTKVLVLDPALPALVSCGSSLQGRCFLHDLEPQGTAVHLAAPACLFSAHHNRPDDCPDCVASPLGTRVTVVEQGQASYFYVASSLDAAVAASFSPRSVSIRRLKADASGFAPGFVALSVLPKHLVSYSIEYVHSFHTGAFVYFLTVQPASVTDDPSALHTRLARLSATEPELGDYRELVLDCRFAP
Chain of Macrophage-stimulating protein receptor (Homo sapiens) (Q04912 310-1400 limits assumed): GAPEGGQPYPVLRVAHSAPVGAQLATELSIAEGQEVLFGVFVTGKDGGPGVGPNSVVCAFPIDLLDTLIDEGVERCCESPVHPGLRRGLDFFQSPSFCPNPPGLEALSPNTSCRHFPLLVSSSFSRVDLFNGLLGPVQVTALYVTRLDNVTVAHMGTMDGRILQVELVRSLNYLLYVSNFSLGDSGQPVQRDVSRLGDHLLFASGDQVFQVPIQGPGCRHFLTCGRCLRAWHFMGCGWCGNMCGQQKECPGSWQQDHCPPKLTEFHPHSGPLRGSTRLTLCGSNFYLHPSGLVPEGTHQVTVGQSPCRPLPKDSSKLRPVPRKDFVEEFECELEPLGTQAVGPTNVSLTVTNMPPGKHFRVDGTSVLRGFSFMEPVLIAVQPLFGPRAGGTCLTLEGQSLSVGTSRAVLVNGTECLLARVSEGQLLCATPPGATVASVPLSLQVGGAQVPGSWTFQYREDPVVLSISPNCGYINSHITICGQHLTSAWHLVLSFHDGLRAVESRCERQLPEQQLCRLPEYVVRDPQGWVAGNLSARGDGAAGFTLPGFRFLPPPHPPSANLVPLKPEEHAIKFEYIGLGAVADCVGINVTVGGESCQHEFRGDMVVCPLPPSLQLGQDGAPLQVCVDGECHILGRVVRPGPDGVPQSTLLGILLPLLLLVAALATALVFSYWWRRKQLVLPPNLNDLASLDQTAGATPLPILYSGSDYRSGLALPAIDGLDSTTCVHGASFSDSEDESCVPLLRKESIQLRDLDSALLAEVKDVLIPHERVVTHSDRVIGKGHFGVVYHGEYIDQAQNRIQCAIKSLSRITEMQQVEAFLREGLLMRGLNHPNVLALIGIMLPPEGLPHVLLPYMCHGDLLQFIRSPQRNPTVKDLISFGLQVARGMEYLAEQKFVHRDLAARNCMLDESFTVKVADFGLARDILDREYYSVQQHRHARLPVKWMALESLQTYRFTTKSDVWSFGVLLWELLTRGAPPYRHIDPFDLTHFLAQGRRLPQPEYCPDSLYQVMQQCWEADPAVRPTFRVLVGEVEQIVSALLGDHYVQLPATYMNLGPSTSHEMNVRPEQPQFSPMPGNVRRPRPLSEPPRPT

## Fc1ccc(-c2cnc3nnc(C(F)(F)c4ccc5ncccc5c4)n3n2)cc1
[1]
  Ratio IC50: 10000
[2]
  Ratio IC50: 10000
[3]
  Ratio IC50: 10000
[4]
  Ratio IC50: 10000
[5]
  Ratio IC50: 10000
[6]
  inhibition: 33.9%
[7]
  inhibition: Active
[8]
  Ratio IC50: 10000
[9]
  inhibition: Active
[10]
  Ratio IC50: 10000
[11]
  inhibition: Active
[12]
  Ratio IC50: 10000
[13]
  Vd: 4.89 L/kg
[14]
  Ratio IC50: 10000
[15]
  Ratio IC50: > 10000
[16]
  inhibition: Active
[17]
  inhibition: Active
[18]
  Activity: Non-toxic
[19]
  IC50: > 10 µM
[20]
  Ratio IC50: > 10000
[21]
  inhibition: 19.6%
[22]
  TGI: Dose-dependent effect
[23]
  Ratio IC50: 10000
